From ChEMBL document CHEMBL3632581, “Dimers of Melampomagnolide B Exhibit Potent Anticancer Activity against Hematological and Solid Tumor Cells” (J Med Chem, 2015)

Experiments:
786-0 = assay: Cytotoxicity against human 786-0 cells after 48 hrs by SRB assay; assay type: functional; details: 786-0, 48 h
Summary of the method: (§1)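 NCI-60 five-dose screen at 10−8 to 10−4 M. Cells were plated at 5,000–40,000/well in RPMI 1640 with 5% FBS and 2 mM L-glutamine, then preincubated 24 h, and time-zero plates were TCA-fixed. Compound was added from DMSO stocks and exposed 48 h at 37 °C. Cells were TCA-fixed, SRB-stained, and read at 515 nm. LC50 is the concentration halving the cell population through cell death.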

CCRF-CEM = assay: Cytotoxicity against human CCRF-CEM cells after 48 hrs by SRB assay; assay type: functional; summary of the method: as §1
COLO 205 = assay: Cytotoxicity against human COLO205 cells after 48 hrs by SRB assay; assay type: functional; details: COLO 205, 48 h; summary of the method: as §1
[1] = Cytotoxicity against human NCI-ADR-RES cells after 48 hrs by SRB assay; assay type: functional; summary of the method: as §1
UO-31 = assay: Cytotoxicity against human UO31 cells after 48 hrs by SRB assay; assay type: functional; details: UO-31, 48 h
Summary of the method: (§2)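 NCI-60 screen: cells grown in RPMI 1640 with 5% FBS and 2 mM L-glutamine, plated at 5,000–40,000 cells/well by doubling time, and preincubated 24 h at 37 °C before drug. Drug was diluted from DMSO stock and given at five concentrations, 10−4 to 10−8 M, for 48 h. Cells fixed with cold TCA, SRB stained, OD read at 515 nm against time-zero and vehicle plates. LC50 taken as the concentration that halves cell population through cell death.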

SNB-75 = assay: Cytotoxicity against human SNB75 cells after 48 hrs by SRB assay; assay type: functional; details: SNB-75, 48 h; summary of the method: as §1
KM12 = assay: Cytotoxicity against human KM12 cells after 48 hrs by SRB assay; assay type: functional; details: KM12, 48 h; summary of the method: as §1
SF-295 = assay: Cytotoxicity against human SF295 cells after 48 hrs by SRB assay; assay type: functional; details: SF-295, 48 h; summary of the method: as §1
[2] = Antileukemic activity against human AML02 cells after 24 hrs by annexin V/7-AAD staining-based flow cytometric analysis; assay type: functional, cell-based
Summary of the method: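 Primary AML specimens from consenting donors, isolated by Ficoll-Paque gradient and sometimes cryopreserved. Cells were held 1 h in serum-free IMDM with 20% BIT 9500, LDL and β-mercaptoethanol before drug (DMSO stock diluted in PBS, ≤0.5% DMSO final). Exposure was 24 h over 0.5-10 μM. Annexin V/7-AAD double-negative cells, normalized to vehicle, gave the EC50. Run in triplicate.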

OVCAR-4 = assay: Cytotoxicity against human OVCAR4 cells after 48 hrs by SRB assay; assay type: functional; details: OVCAR-4, 48 h; summary of the method: as §1
NCI-H522 = assay: Cytotoxicity against human NCI-H522 cells after 48 hrs by SRB assay; assay type: functional; details: NCI-H522, 48 h; summary of the method: as §1
HCC 2998 = assay: Cytotoxicity against human HCC2998 cells after 48 hrs by SRB assay; assay type: functional; details: HCC 2998, 48 h; summary of the method: as §1
A498 = assay: Cytotoxicity against human A498 cells after 48 hrs by SRB assay; assay type: functional; details: A498, 48 h; summary of the method: as §1
ACHN = assay: Cytotoxicity against human ACHN cells after 48 hrs by SRB assay; assay type: functional; summary of the method: as §1
HOP-62 = assay: Cytotoxicity against human HOP62 cells after 48 hrs by SRB assay; assay type: functional; details: HOP-62, 48 h; summary of the method: as §1
U-251 = assay: Cytotoxicity against human U251 cells after 48 hrs by SRB assay; assay type: functional; details: U-251, 48 h; summary of the method: as §2
MDA-MB-435 = assay: Cytotoxicity against human MDA-MB-435 cells after 48 hrs by SRB assay; assay type: functional; details: MDA-MB-435, 48 h; summary of the method: as §1
UACC-257 = assay: Cytotoxicity against human UACC257 cells after 48 hrs by SRB assay; assay type: functional; details: UACC-257, 48 h; summary of the method: as §2
[3] = Potency index, ratio of parthenolide EC50 to compound EC50 for human M9-ENL1 cells; assay type: functional
NCI-H226 = assay: Cytotoxicity against human NCI-H226 cells after 48 hrs by SRB assay; assay type: functional; details: NCI-H226, 48 h; summary of the method: as §1
NCI-H23 = assay: Cytotoxicity against human NCI-H23 cells after 48 hrs by SRB assay; assay type: functional; details: NCI-H23, 48 h; summary of the method: as §1
MDA-MB-231 = assay: Cytotoxicity against human MDA-MB-231 cells after 48 hrs by SRB assay; assay type: functional; details: MDA-MB-231, 48 h; summary of the method: as §1
HOP-92 = assay: Cytotoxicity against human HOP92 cells after 48 hrs by SRB assay; assay type: functional; details: HOP-92, 48 h; summary of the method: as §1
MOLT-4 = assay: Cytotoxicity against human MOLT4 cells after 48 hrs by SRB assay; assay type: functional; details: MOLT-4, 48 h; summary of the method: as §1
SK-OV-3 = assay: Cytotoxicity against human SKOV3 cells after 48 hrs by SRB assay; assay type: functional; details: SK-OV-3, 48 h; summary of the method: as §1
MDA-MB-468 = assay: Cytotoxicity against human MDA-MB-468 cells after 48 hrs by SRB assay; assay type: functional; details: MDA-MB-468, 48 h; summary of the method: as §1
SK-MEL-2 = assay: Cytotoxicity against human SK-MEL-2 cells after 48 hrs by SRB assay; assay type: functional; details: SK-MEL-2, 48 h; summary of the method: as §1
SK-MEL-5 = assay: Cytotoxicity against human SK-MEL-5 cells after 48 hrs by SRB assay; assay type: functional; details: SK-MEL-5, 48 h; summary of the method: as §1
SN12C = assay: Cytotoxicity against human SN12C cells after 48 hrs by SRB assay; assay type: functional; summary of the method: as §1
SW-620 = assay: Cytotoxicity against human SW620 cells after 48 hrs by SRB assay; assay type: functional; details: SW-620, 48 h; summary of the method: as §2
T47D = assay: Cytotoxicity against human T47D cells after 48 hrs by SRB assay; assay type: functional; summary of the method: as §2
RXF 393 = assay: Cytotoxicity against human RXF393 cells after 48 hrs by SRB assay; assay type: functional; details: RXF 393, 48 h; summary of the method: as §1
HCT-116 = assay: Cytotoxicity against human HCT116 cells after 48 hrs by SRB assay; assay type: functional; details: HCT-116, 48 h; summary of the method: as §1
PC-3 = assay: Cytotoxicity against human PC3 cells after 48 hrs by SRB assay; assay type: functional; details: PC-3, 48 h; summary of the method: as §1
[4] = read-out: LC50 (the source's name)

## C=C1C(=O)O[C@H]2[C@H]1CC/C(COC(=O)NCCCCCCCCNC(=O)OC/C1=C/CC[C@@]3(C)O[C@H]3[C@H]3OC(=O)C(=C)[C@@H]3CC1)=C\CC[C@@]1(C)O[C@@H]21
786-0
  GI50: 0.24 µM
786-0; [4]
  CC50: 2.93 µM
CCRF-CEM
  GI50: 0.25 µM
CCRF-CEM; [4]
  CC50: > 100 µM
COLO 205
  GI50: 0.3 µM
COLO 205; [4]
  CC50: 3.99 µM
[1]
  GI50: 3.91 µM
[1]; [4]
  CC50: 82 µM
UO-31
  GI50: 0.88 µM
UO-31; [4]
  CC50: 4.9 µM
SNB-75
  GI50: 1.25 µM
SNB-75; [4]
  CC50: 9.84 µM
KM12
  GI50: 1.29 µM
KM12; [4]
  CC50: 7.49 µM
SF-295
  GI50: 1.95 µM
SF-295; [4]
  CC50: 16.2 µM
[2]
  EC50: 1.2 µM
OVCAR-4
  GI50: 0.52 µM
OVCAR-4; [4]
  CC50: 4.63 µM
NCI-H522
  GI50: 0.18 µM
NCI-H522; [4]
  CC50: 0.89 µM
HCC 2998
  GI50: 1.2 µM
HCC 2998; [4]
  CC50: 5.28 µM
A498
  GI50: 1.69 µM
A498; [4]
  CC50: 5.83 µM
ACHN
  GI50: 0.25 µM
ACHN; [4]
  CC50: 2.85 µM
HOP-62
  GI50: 1.53 µM
HOP-62; [4]
  CC50: 7.95 µM
U-251
  GI50: 0.57 µM
U-251; [4]
  CC50: 5.13 µM
MDA-MB-435
  GI50: 0.24 µM
MDA-MB-435; [4]
  CC50: 3.74 µM
UACC-257
  GI50: 0.84 µM
UACC-257; [4]
  CC50: 8.51 µM
[3]
  Ratio EC50: 2
NCI-H226
  GI50: 1.81 µM
NCI-H226; [4]
  CC50: 21.1 µM
NCI-H23
  GI50: 0.48 µM
NCI-H23; [4]
  CC50: 4.86 µM
MDA-MB-231
  GI50: 0.2 µM
  LC50: 1.24 µM
HOP-92
  GI50: 0.17 µM
HOP-92; [4]
  CC50: 2.29 µM
MOLT-4
  GI50: 0.33 µM
MOLT-4; [4]
  CC50: > 100 µM
SK-OV-3
  GI50: 3.64 µM
SK-OV-3; [4]
  CC50: 35.1 µM
MDA-MB-468
  GI50: 0.19 µM
  LC50: 1.5 µM
SK-MEL-2
  GI50: 0.6 µM
SK-MEL-2; [4]
  CC50: 17 µM
SK-MEL-5
  GI50: 1.21 µM
SK-MEL-5; [4]
  CC50: 5.53 µM
SN12C
  GI50: 0.26 µM
SN12C; [4]
  CC50: 5.49 µM
SW-620
  GI50: 0.23 µM
SW-620; [4]
  CC50: 3.37 µM
T47D
  GI50: 0.32 µM
T47D; [4]
  CC50: > 100 µM
RXF 393
  GI50: 0.16 µM
RXF 393; [4]
  CC50: 0.64 µM
HCT-116
  GI50: 0.19 µM
HCT-116; [4]
  CC50: 0.83 µM
PC-3
  GI50: 0.38 µM
  LC50 (concentration killing half the cell population): 5.2 µM
